Measured values gathered from unrelated publications.
Target: Proto-oncogene tyrosine-protein kinase Src (SRC, Homo sapiens, UniProt P12931)

SMILES	effect on	mode	method	tested at	quantity	result
C[C@H](C(=O)N[C@H]1COc2ccccc2[C@@H]1S(C)(=O)=O)c1ccc(F)cc1	enzyme activity	inhibitor	–	10 µM	inhibition	-5%
CC(C)(C)c1cc(C=C(C#N)C#N)cc(Br)c1O	enzyme activity	inhibitor	–	0.5 µM	remaining activity	87.4%
Cn1cc(-c2cc(F)cc(N3CCn4c(cc5c4CCCC5)C3=O)c2CO)cc(Nc2ccc(N3CCN(C4COC4)CC3)cn2)c1=O	enzyme activity	inhibitor	–	0.1 µM	inhibition	13%
Nc1ncc(-c2nc(N3CCOCC3)nc(N3CCOCC3)n2)c(C(F)F)n1	binding	–	competition with immobilised ligand	10 µM	remaining binding	57%
O=c1[nH]c2ccccc2n1C1CCN(Cc2ccc(-c3[nH]c4cc5ncnc5cc4nc3-c3ccccc3)cc2)CC1	cell-free assay	–	–	0.5 µM	remaining signal	103%
c1ccc(C(NCCNC(c2ccccc2)c2ccccc2)c2ccccc2)cc1	enzyme activity	inhibitor	–	10 µM	inhibition	-24%
O=C1c2c(O)cc(O)cc2OC(c2ccc(O)c(O)c2)C1O (stereo not drawn)	enzyme activity	inhibitor	–	80 µM	inhibition	53%
Cn1cc(-c2cccc(N3CCc4c(sc5c4CC(C)(C)C5)C3=O)c2CO)cc(Nc2ccncn2)c1=O	enzyme activity	inhibitor	–	1 µM	inhibition	39%
Cn1cncc1[C@](O)(COc1ccc(C#N)cc1-c1ccc(OC(F)(F)F)cc1)c1ccc(C#N)cc1	cell-free assay	–	competition with immobilised ligand	1 µM	remaining binding	81%
COc1ncccc1-c1cnn2ccc(N3CCN(C(=O)OC(C)C)CC3)nc12	binding	–	competition with immobilised ligand	1 µM	remaining binding	100%
C#Cc1n[nH]c2c(-c3cn(C(C)c4ccccn4)c(=O)[nH]c3=O)cc(F)cc12 (stereo not drawn)	enzyme activity	inhibitor	–	1 µM	inhibition	9.4%
Cc1nn(C)cc1-c1nc2c(N3CCN(Cc4ccc(Cl)cc4)CC3)c(Cl)cnc2[nH]1	binding	–	competition with immobilised ligand	1 µM	remaining binding	100%
